Where two headings read alike, the source gives them in different places.
Columns and labels:
[1] = system: D456 glioblastoma xenograft; assay: PPTP in vivo xenograft testing, D456; parameters: species or system mice
[2] = system: OS-2 osteosarcoma xenograft; assay: PPTP in vivo xenograft testing, OS-2; parameters: species or system mice
TC-71 Ewing xenograft = assay: PPTP in vivo xenograft testing, TC-71; parameters: species or system mice
BT-29 rhabdoid xenograft = assay: PPTP in vivo xenograft testing, BT-29; parameters: species or system mice
[3] = system: Rh41 ALV rhabdomyosarcoma xenograft; assay: PPTP in vivo xenograft testing, Rh41; parameters: species or system mice
[4] = system: NB-1691 neuroblastoma xenograft; assay: PPTP in vivo xenograft testing, NB-1691; parameters: species or system mice
KT-10 Wilms xenograft = assay: PPTP in vivo xenograft testing, KT-10; parameters: species or system mice
MOLT-4 cell line = assay: DIMSCAN in vitro cytotoxicity testing, MOLT-4; type: cell-based
How it was run: (§1)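 Test compound incubated with cells of a 24-line pediatric cancer panel for 96 h at 0.1 nM to 1 μM, then assessed by DIMSCAN. Relative IC50 (rIC50) derived per line. Panel comparison value is the panel rIC50 divided by the rIC50 of each cell line.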

KT-13 Wilms xenograft = assay: PPTP in vivo xenograft testing, KT-13; parameters: species or system mice
CCRF-CEM cell line = assay: DIMSCAN in vitro cytotoxicity testing, CCRF-CEM; type: cell-based; details: for IC50: Homo sapiens, CCRF-CEM, 96 h
How it was run: as §1

[5] = system: MLL-7 tertiary infant precursor B-ALL xenograft; assay: PPTP in vivo xenograft testing, MLL-7; parameters: species or system mice; details: 1.5 mg/kg IP
[6] = 1 mg/kg IP Q4Dx3 repeated at Day 21

In the case of C=C1C[C@@H]2CC[C@@]34C[C@H]5O[C@H]6[C@@H](O3)[C@H]3O[C@H](CC[C@@H]3O[C@H]6[C@H]5O4)CC(=O)C[C@@H]3[C@@H](OC)[C@@H](C[C@H](O)CN)O[C@H]3C[C@H]3O[C@@H](CC[C@@H]1O2)C[C@@H](C)C3=C [Eribulin], the EFS activity ([1]; 1 mg/kg IP) is reported as “Int (Intermediate activity = criteria (a) and (b) above, but not having a net reduction in median tumor volume for treated animals at the end of the study)”, the Response activity ([1]; 1 mg/kg IP) is reported as “Int (intermediate activity by a score of ≥2 but <6)” and the T/C volume activity ([1]; 1 mg/kg IP) is reported as “Low (Low activity = T/C >0.45)”. For the same compound, the “EFS T/C” value [1, 6] was 3.4, the “Median final RTV (CD45%)” value [1, 6] was over 4 and the Time to event [1, 6] was 19.8. For the same compound, the “Tumor volume T/C” value ([1]; 1 mg/kg IP, Day 21 or earlier) was 1.00, the EFS activity ([2]; 1 mg/kg IP) was “High (High activity requires: (a) an EFS T/C >2; (b) a significant difference in EFS distributions, and (c) a net reduction in median tumor volume for animals in the treated group at the end of treatment as compared to at treatment initiation)” and the Response activity ([2]; 1 mg/kg IP) was “Int (intermediate activity by a score of ≥2 but <6)”. For the same compound, the T/C volume activity ([2]; 1 mg/kg IP) was “Int (Intermediate activity = T/C ≤0.45 but >0.15)”, the “EFS T/C” value [2, 6] was over 2.5 and the “Median final RTV (CD45%)” value [2, 6] was 0.8. The “Tumor volume T/C” value ([2]; 1 mg/kg IP, Day 21 or earlier) was 0.21, the Response activity (TC-71 Ewing xenograft; 1 mg/kg IP) was “High (A high level of activity is indicated by a score of 6 or more)” and the T/C volume activity (TC-71 Ewing xenograft; 1 mg/kg IP) was “Int (Intermediate activity = T/C ≤0.45 but >0.15)”. For the same compound, the “EFS T/C” value (TC-71 Ewing xenograft; [6]) was over 1.5, the “Median final RTV (CD45%)” value (TC-71 Ewing xenograft; [6]) was 2.3 and the “Tumor volume T/C” value (TC-71 Ewing xenograft; 1 mg/kg IP, Day 21 or earlier) was 0.19. For the same compound, the Response activity (BT-29 rhabdoid xenograft; 1 mg/kg IP) was “Int (intermediate activity by a score of ≥2 but <6)”, the T/C volume activity (BT-29 rhabdoid xenograft; 1 mg/kg IP) was “Low (Low activity = T/C >0.45)” and the “EFS T/C” value (BT-29 rhabdoid xenograft; [6]) was over 1.6. For the same compound, the “Median final RTV (CD45%)” value (BT-29 rhabdoid xenograft; [6]) was over 4, the “Tumor volume T/C” value (BT-29 rhabdoid xenograft; 1 mg/kg IP, Day 21 or earlier) was 0.65 and the EFS activity ([3]; 1 mg/kg IP) was “High (High activity requires: (a) an EFS T/C >2; (b) a significant difference in EFS distributions, and (c) a net reduction in median tumor volume for animals in the treated group at the end of treatment as compared to at treatment initiation)”. The Response activity ([3]; 1 mg/kg IP) was “High (A high level of activity is indicated by a score of 6 or more)”, the T/C volume activity ([3]; 1 mg/kg IP) was “High (High activity = T/C ≤0.15)” and the “EFS T/C” value [3, 6] was over 3.0. For the same compound, the “Median final RTV (CD45%)” value [3, 6] was 0.0, the “Tumor volume T/C” value ([3]; 1 mg/kg IP, Day 21 or earlier) was 0.07 and the EFS activity ([4]; 1 mg/kg IP) was “Low (Low activity = EFS T/C <2)”. For the same compound, the Response activity ([4]; 1 mg/kg IP) was “Low (low activity by a score of <2)”, the T/C volume activity ([4]; 1 mg/kg IP) was “Low (Low activity = T/C >0.45)” and the “EFS T/C” value [4, 6] was 1.1. The “Median final RTV (CD45%)” value [4, 6] was over 4, the Time to event [4, 6] was 7.9 and the “Tumor volume T/C” value ([4]; 1 mg/kg IP, Day 21 or earlier) was 0.80. The EFS activity (KT-10 Wilms xenograft; 1 mg/kg IP) was “High (High activity requires: (a) an EFS T/C >2; (b) a significant difference in EFS distributions, and (c) a net reduction in median tumor volume for animals in the treated group at the end of treatment as compared to at treatment initiation)”, the Response activity (KT-10 Wilms xenograft; 1 mg/kg IP) was “High (A high level of activity is indicated by a score of 6 or more)” and the T/C volume activity (KT-10 Wilms xenograft; 1 mg/kg IP) was “High (High activity = T/C ≤0.15)”. For the same compound, the “EFS T/C” value (KT-10 Wilms xenograft; [6]) was over 3.7, the “Median final RTV (CD45%)” value (KT-10 Wilms xenograft; [6]) was 0.0 and the “Tumor volume T/C” value (KT-10 Wilms xenograft; 1 mg/kg IP, Day 21 or earlier) was 0.01. The IC50 (MOLT-4 cell line; Homo sapiens, MOLT-4, 96 h, read-out: rIC50) was under 0.1 nM, the “Panel rIC50/Line rIC50” value (MOLT-4 cell line; MOLT-4) was over 2.74 and the Relative in/out% (MOLT-4 cell line; MOLT-4) was −99%. For the same compound, the “Ymin % (observed)” value (MOLT-4 cell line; MOLT-4) was 0.05%, the EFS activity (KT-13 Wilms xenograft; 1 mg/kg IP) was “Int (Intermediate activity = criteria (a) and (b) above, but not having a net reduction in median tumor volume for treated animals at the end of the study)” and the Response activity (KT-13 Wilms xenograft; 1 mg/kg IP) was “High (A high level of activity is indicated by a score of 6 or more)”. For the same compound, the T/C volume activity (KT-13 Wilms xenograft; 1 mg/kg IP) was “High (High activity = T/C ≤0.15)”, the “EFS T/C” value (KT-13 Wilms xenograft; [6]) was over 3.3 and the “Median final RTV (CD45%)” value (KT-13 Wilms xenograft; [6]) was 1.1. For the same compound, the “Tumor volume T/C” value (KT-13 Wilms xenograft; 1 mg/kg IP, Day 21 or earlier) was 0.15, the “Panel rIC50/Line rIC50” value (CCRF-CEM cell line; CCRF-CEM (1)) was 0.17 and the Relative in/out% (CCRF-CEM cell line; CCRF-CEM (1)) was −100%. For the same compound, the “Ymin % (observed)” value (CCRF-CEM cell line; CCRF-CEM (1)) was 0.01%, the “Panel rIC50/Line rIC50” value (CCRF-CEM cell line; CCRF-CEM (2)) was 0.14 and the Relative in/out% (CCRF-CEM cell line; CCRF-CEM (2)) was −100%. For the same compound, the “Ymin % (observed)” value (CCRF-CEM cell line; CCRF-CEM (2)) was 0.02%, the IC50 (CCRF-CEM cell line; read-out: rIC50, CCRF-CEM (1) ALL) was 1.62 nM and the IC50 (CCRF-CEM cell line; read-out: rIC50, CCRF-CEM (2) ALL) was 1.88 nM. For the same compound, the EFS activity [5] was “High (High activity requires: (a) an EFS T/C >2; (b) a significant difference in EFS distributions, and (c) a net reduction in median tumor volume for animals in the treated group at the end of treatment as compared to at treatment initiation)” and the Response activity [5] was “High (A high level of activity is indicated by a score of 6 or more)”.

From paper PMC4263960 (Pediatric blood & cancer, 2013)
